{"source": "ChEMBL document CHEMBL4251567", "about": "(Eur J Med Chem, 2018)", "key": {"Histone deacetylase": {"biological_target": "Histone deacetylase", "assay": "Inhibition of HDAC in human HeLa-S3 cell lysates preincubated for 15 mins followed by HDAC-Glo substrate addition measured after 35 mins by fluorimetric method", "format": "protein assay"}, "[1]": {"biological_target": "Histone deacetylase 3 (Homo sapiens) (UniProt O15379)", "sequence (O15379 whole entry)": "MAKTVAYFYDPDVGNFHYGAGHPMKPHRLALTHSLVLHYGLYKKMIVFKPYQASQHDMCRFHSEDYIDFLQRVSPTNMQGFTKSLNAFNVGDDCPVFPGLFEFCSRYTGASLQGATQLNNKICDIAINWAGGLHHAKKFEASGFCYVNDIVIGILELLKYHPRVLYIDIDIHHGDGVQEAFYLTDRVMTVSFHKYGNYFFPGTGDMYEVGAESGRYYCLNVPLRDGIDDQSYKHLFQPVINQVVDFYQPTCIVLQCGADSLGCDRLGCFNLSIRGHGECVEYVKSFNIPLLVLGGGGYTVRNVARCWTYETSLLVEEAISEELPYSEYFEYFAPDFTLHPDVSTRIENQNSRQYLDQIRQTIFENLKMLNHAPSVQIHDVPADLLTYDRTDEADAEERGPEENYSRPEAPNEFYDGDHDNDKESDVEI", "assay": "Inhibition of HDAC3 in human HeLa-S3 cell lysates assessed as remaining activity at 8 x 10^-5 M preincubated for 15 mins followed by HDAC-Glo substrate addition measured after 30 to 40 mins by […] relative to control", "in_short": "(§1)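 Antibody-capture (ELISA-type) assay: HDAC antibody coated in carbonate/bicarbonate buffer pH 9.4, wells blocked with 5% milk in TBST. HeLa-S3 lysate added at 1 mg/mL for HDAC3, 1 h at 4 °C, then washed. Inhibitor in DMSO preincubated 15 min at RT in HDAC-Glo buffer. HDAC-Glo reagent added, luminescence read after 30-40 min. Concentrations are final. Background = no-antibody well; activity given as % of DMSO control.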"}, "[2]": {"biological_target": "Histone deacetylase 3 (Homo sapiens) (UniProt O15379)", "assay": "Inhibition of HDAC3 in human HeLa-S3 cell lysates assessed as remaining activity at 2 x 10^-5 M preincubated for 15 mins followed by HDAC-Glo substrate addition measured after 30 to 40 mins by […] relative to control", "in_short": "as §1"}, "[3]": {"biological_target": "Histone deacetylase 1 (Homo sapiens) (UniProt Q13547)", "sequence (Q13547 whole entry)": "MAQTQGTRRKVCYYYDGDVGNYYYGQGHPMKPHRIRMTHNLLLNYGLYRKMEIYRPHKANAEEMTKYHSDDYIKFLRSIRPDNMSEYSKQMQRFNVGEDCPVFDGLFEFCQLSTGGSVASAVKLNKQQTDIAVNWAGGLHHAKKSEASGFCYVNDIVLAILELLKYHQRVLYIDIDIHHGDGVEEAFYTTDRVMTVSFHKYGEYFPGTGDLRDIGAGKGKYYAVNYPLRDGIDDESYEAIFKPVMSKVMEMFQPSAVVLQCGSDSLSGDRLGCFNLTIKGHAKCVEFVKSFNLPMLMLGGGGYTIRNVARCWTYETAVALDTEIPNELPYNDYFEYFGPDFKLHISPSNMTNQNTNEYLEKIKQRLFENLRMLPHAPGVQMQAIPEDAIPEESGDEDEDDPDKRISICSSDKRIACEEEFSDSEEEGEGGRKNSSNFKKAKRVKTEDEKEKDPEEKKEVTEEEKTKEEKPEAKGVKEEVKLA", "assay": "Inhibition of HDAC1 in human HeLa-S3 cell lysates assessed as remaining activity at 4 x 10^-5 M preincubated for 15 mins followed by HDAC-Glo substrate addition measured after 30 to 40 mins by […] relative to control", "in_short": "(§2)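 HDAC1 was captured from HeLa-S3 lysate (100 μg/mL) onto wells precoated with anti-HDAC1 antibody (10 μg/mL, carbonate buffer pH 9.4) and milk-blocked, 1 h at 4 °C, then washed. Inhibitor in DMSO was added in HDAC-Glo buffer for 15 min at room temperature. HDAC-Glo reagent was added and luminescence read after 30-40 min. Concentrations are final. No-antibody background subtracted; % of DMSO control.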"}, "[4]": {"biological_target": "Histone deacetylase 2 (Homo sapiens) (UniProt Q92769)", "sequence (Q92769 whole entry, canonical isoform)": "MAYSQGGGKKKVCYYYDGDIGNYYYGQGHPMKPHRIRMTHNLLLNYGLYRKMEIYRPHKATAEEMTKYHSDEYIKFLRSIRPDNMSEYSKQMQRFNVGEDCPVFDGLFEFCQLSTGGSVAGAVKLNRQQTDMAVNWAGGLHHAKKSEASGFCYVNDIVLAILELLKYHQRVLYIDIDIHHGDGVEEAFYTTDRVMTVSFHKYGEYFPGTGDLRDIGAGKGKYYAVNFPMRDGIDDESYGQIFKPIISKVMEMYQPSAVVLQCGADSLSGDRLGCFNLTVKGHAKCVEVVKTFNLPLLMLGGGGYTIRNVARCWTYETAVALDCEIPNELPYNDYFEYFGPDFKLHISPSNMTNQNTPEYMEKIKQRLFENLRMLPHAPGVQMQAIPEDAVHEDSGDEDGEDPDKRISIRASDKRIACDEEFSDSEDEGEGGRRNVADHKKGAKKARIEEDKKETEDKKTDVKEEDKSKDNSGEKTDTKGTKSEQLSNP", "assay": "Inhibition of HDAC2 in human HeLa-S3 cell lysates assessed as remaining activity at 1.6 x 10^-4 M preincubated for 15 mins followed by HDAC-Glo substrate addition measured after 30 to 40 mins by […] relative to control", "in_short": "(§3)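 Same antibody-capture format as the other class I isoforms. HeLa-S3 lysate added at 100 μg/mL for HDAC1 and HDAC2, 1 h at 4 °C, then washed. Inhibitor in DMSO preincubated 15 min at RT; HDAC-Glo reagent added and luminescence read after 30-40 min. Concentrations are final. Signal corrected against a well without antibody; activity expressed as % of DMSO control.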"}, "[5]": {"biological_target": "Histone deacetylase 2 (Homo sapiens) (UniProt Q92769)", "assay": "Inhibition of HDAC2 in human HeLa-S3 cell lysates assessed as remaining activity at 4 x 10^-5 M preincubated for 15 mins followed by HDAC-Glo substrate addition measured after 30 to 40 mins by […] relative to control", "in_short": "as §3"}, "[6]": {"biological_target": "Histone deacetylase 1 (Homo sapiens) (UniProt Q13547)", "assay": "Inhibition of HDAC1 in human HeLa-S3 cell lysates assessed as remaining activity at 8 x 10^-5 M preincubated for 15 mins followed by HDAC-Glo substrate addition measured after 30 to 40 mins by […] relative to control"}, "[7]": {"biological_target": "Histone deacetylase 1 (Homo sapiens) (UniProt Q13547)", "assay": "Inhibition of HDAC1 in human HeLa-S3 cell lysates assessed as remaining activity at 1.6 x 10^-4 M preincubated for 15 mins followed by HDAC-Glo substrate addition measured after 30 to 40 mins by […] relative to control", "in_short": "as §2"}, "[8]": {"biological_target": "Histone deacetylase 3 (Homo sapiens) (UniProt O15379)", "assay": "Inhibition of HDAC3 in human HeLa-S3 cell lysates assessed as remaining activity at 4 x 10^-5 M preincubated for 15 mins followed by HDAC-Glo substrate addition measured after 30 to 40 mins by […] relative to control", "in_short": "as §1"}, "[9]": {"biological_target": "Histone deacetylase 1 (Homo sapiens) (UniProt Q13547)", "assay": "Inhibition of HDAC1 in human HeLa-S3 cell lysates assessed as remaining activity at 2 x 10^-5 M preincubated for 15 mins followed by HDAC-Glo substrate addition measured after 30 to 40 mins by […] relative to control", "in_short": "as §2"}, "[10]": {"biological_target": "Histone deacetylase 3 (Homo sapiens) (UniProt O15379)", "assay": "Inhibition of HDAC3 in human HeLa-S3 cell lysates assessed as remaining activity at 1.6 x 10^-4 M preincubated for 15 mins followed by HDAC-Glo substrate addition measured after 30 to 40 mins by […] relative to control", "in_short": "as §1"}, "[11]": {"biological_target": "Histone deacetylase 3 (Homo sapiens) (UniProt O15379)", "assay": "Inhibition of HDAC3 in human HeLa-S3 cell lysates assessed as remaining activity at 1 x 10^-5 M preincubated for 15 mins followed by HDAC-Glo substrate addition measured after 30 to 40 mins by […] relative to control", "in_short": "as §1"}, "[12]": {"biological_target": "Histone deacetylase 2 (Homo sapiens) (UniProt Q92769)", "assay": "Inhibition of HDAC2 in human HeLa-S3 cell lysates assessed as remaining activity at 2 x 10^-5 M preincubated for 15 mins followed by HDAC-Glo substrate addition measured after 30 to 40 mins by fluorimetric method relative to control", "in_short": "as §3"}, "[13]": {"biological_target": "Histone deacetylase 2 (Homo sapiens) (UniProt Q92769)", "assay": "Inhibition of HDAC2 in human HeLa-S3 cell lysates assessed as remaining activity at 8 x 10^-5 M preincubated for 15 mins followed by HDAC-Glo substrate addition measured after 30 to 40 mins by […] relative to control", "in_short": "as §3"}, "[14]": {"biological_target": "Histone deacetylase 1 (Homo sapiens) (UniProt Q13547)", "assay": "Inhibition of HDAC1 in human HeLa-S3 cell lysates assessed as remaining activity at 1 x 10^-5 M preincubated for 15 mins followed by HDAC-Glo substrate addition measured after 30 to 40 mins by fluorimetric method relative to control", "in_short": "as §2"}, "[15]": {"biological_target": "Histone deacetylase (Homo sapiens) (UniProt Q13547+O15379+Q9UBN7+Q92769+Q9UQL6+Q8WUI4+Q9BY41+Q96DB2+P56524+Q9UKV0+Q969S8)", "assay": "Inhibition of HDAC in human HeLa-S3 cell lysates assessed as residual activity at 1.25 x 10^-5 M preincubated for 15 mins followed by HDAC-Glo substrate addition measured after 35 mins by […] relative to control", "format": "protein assay"}}}
{"smiles": "CCC(CCCC(=O)Nc1ccccc1)CCC(=O)NO", "note": "(configuration not stated)", "values": [{"measurement": "IC50", "setting": "Histone deacetylase", "value": 14, "unit": "µM"}]}
{"smiles": "O=C(CCC(CCCC(=O)Nc1ccccc1)Cc1ccccc1)NO", "note": "(racemic)", "values": [{"measurement": "Activity", "setting": "[1]", "value": 33, "unit": "%"}, {"measurement": "Activity", "setting": "[2]", "value": 63, "unit": "%"}, {"measurement": "Activity", "setting": "[3]", "value": 44, "unit": "%"}, {"measurement": "Activity", "setting": "[4]", "value": 20, "unit": "%"}, {"measurement": "Activity", "setting": "[5]", "value": 47, "unit": "%"}, {"measurement": "Activity", "setting": "[6]", "value": 27, "unit": "%"}, {"measurement": "Activity", "setting": "[7]", "value": 16, "unit": "%"}, {"measurement": "IC50", "setting": "Histone deacetylase", "value": 62, "unit": "µM"}, {"measurement": "Activity", "setting": "[8]", "value": 55, "unit": "%"}, {"measurement": "Activity", "setting": "[9]", "value": 58, "unit": "%"}, {"measurement": "Activity", "setting": "[10]", "value": 19, "unit": "%"}, {"measurement": "Activity", "setting": "[11]", "value": 87, "unit": "%"}, {"measurement": "Activity", "setting": "[12]", "value": 60, "unit": "%"}, {"measurement": "Activity", "setting": "[13]", "value": 27, "unit": "%"}, {"measurement": "Activity", "setting": "[14]", "value": 75, "unit": "%"}, {"measurement": "Activity", "setting": "[15]", "value": 88, "unit": "%"}]}
{"smiles": "CCCCCCC(CCCC(=O)Nc1ccccc1)CCC(=O)NO", "note": "(configuration not stated)", "values": [{"measurement": "Activity", "setting": "[1]", "value": 25, "unit": "%"}, {"measurement": "Activity", "setting": "[2]", "value": 56, "unit": "%"}, {"measurement": "Activity", "setting": "[3]", "value": 46, "unit": "%"}, {"measurement": "Activity", "setting": "[4]", "value": 16, "unit": "%"}, {"measurement": "Activity", "setting": "[5]", "value": 46, "unit": "%"}, {"measurement": "Activity", "setting": "[6]", "value": 26, "unit": "%"}, {"measurement": "Activity", "setting": "[7]", "value": 13, "unit": "%"}, {"measurement": "IC50", "setting": "Histone deacetylase", "value": 60, "unit": "µM"}, {"measurement": "Activity", "setting": "[8]", "value": 42, "unit": "%"}, {"measurement": "Activity", "setting": "[9]", "value": 67, "unit": "%"}, {"measurement": "Activity", "setting": "[10]", "value": 5, "unit": "%"}, {"measurement": "Activity", "setting": "[11]", "value": 88, "unit": "%"}, {"measurement": "Activity", "setting": "[12]", "value": 73, "unit": "%"}, {"measurement": "Activity", "setting": "[13]", "value": 31, "unit": "%"}, {"measurement": "Activity", "setting": "[14]", "value": 83, "unit": "%"}, {"measurement": "Activity", "setting": "[15]", "value": 87, "unit": "%"}]}
{"smiles": "O=C(CC[C@H](CCCC(=O)Nc1ccccc1)Cc1ccccc1)NO", "values": [{"measurement": "Activity", "setting": "[1]", "value": 33, "unit": "%"}, {"measurement": "Activity", "setting": "[2]", "value": 67, "unit": "%"}, {"measurement": "Activity", "setting": "[3]", "value": 50, "unit": "%"}, {"measurement": "Activity", "setting": "[4]", "value": 22, "unit": "%"}, {"measurement": "Activity", "setting": "[5]", "value": 56, "unit": "%"}, {"measurement": "Activity", "setting": "[6]", "value": 32, "unit": "%"}, {"measurement": "Activity", "setting": "[7]", "value": 17, "unit": "%"}, {"measurement": "Activity", "setting": "[8]", "value": 48, "unit": "%"}, {"measurement": "Activity", "setting": "[9]", "value": 68, "unit": "%"}, {"measurement": "Activity", "setting": "[10]", "value": 15, "unit": "%"}, {"measurement": "Activity", "setting": "[11]", "value": 76, "unit": "%"}, {"measurement": "Activity", "setting": "[12]", "value": 74, "unit": "%"}, {"measurement": "Activity", "setting": "[13]", "value": 37, "unit": "%"}, {"measurement": "Activity", "setting": "[14]", "value": 84, "unit": "%"}]}
